The source made the active and inactive calls. The calls are words filed in the database; no cut-off is given here.
Experiments:
[1] = Inhibition of Wnt/beta-Catenin signaling (unknown origin) expressed in recombinant human Wnt-3a-induced Wnt-HEK293 cells incubated for 24 hrs by luciferase reporter gene assay; assay type: cell-based
Summary of the method: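 Stably transfected Wnt-HEK293 cells, 2000/well in DMEM + 10% FBS, incubated overnight at 37 °C. Compounds pin-transferred, then recombinant human Wnt-3a added (200 ng/mL stock); unstimulated control wells received medium. After 24 h at 37 °C, ONE-Glo luminescence read after 30 min at room temperature; CellTiter-Fluor viability read in parallel. IC50 reported as mean ± SD of three independent experiments.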

SW480 [2] = experiment: Growth inhibition of human SW480 cells at 50 uM by Cell-titer-fluor reagent based assay relative to control; assay type: functional; details: read-out: GI
SW480 [3] = experiment: Growth inhibition of human SW480 cells by Cell-titer-fluor reagent based assay; assay type: functional
Homo sapiens [4] = species on record: Homo sapiens; experiment: Inhibition of Wnt/beta-Catenin signaling (unknown origin) expressed in recombinant human Wnt-3a-induced Wnt-HEK293 cells assessed as increase in beta-catenin degradation at 1 uM by Western blot analysis; assay type: cell-based
[5] = molecular target: AMP-activated protein kinase, AMPK (Homo sapiens) (UniProt P54646+O43741+P54619+Q9UGJ0+Q9Y478+Q13131+Q9UGI9); experiment: Activation of AMPK in HEK293 cells over-expressing Axin-1 assessed as increase in AMPK phosphorylation at T172 residue at 10 uM incubated for 24 hrs by Western blot analysis; assay type: cell-based
Homo sapiens [6] = species on record: Homo sapiens; experiment: Potency index, ratio of IC50 for pyrvinium to test compound for inhibition of Wnt/beta-Catenin signaling (unknown origin) expressed in recombinant human Wnt-3a-induced Wnt-HEK293 cells incubated for 24 hrs by luciferase reporter gene assay; assay type: cell-based
Homo sapiens [7] = species on record: Homo sapiens; experiment: Potency index, ratio of IC50 for XAV939 to test compound for inhibition of Wnt/beta-Catenin signaling (unknown origin) expressed in recombinant human Wnt-3a-induced Wnt-HEK293 cells incubated for 24 hrs by luciferase reporter gene assay; assay type: cell-based

Row | Structure (SMILES) | IC50 [1] [nM] | inhibition of growth at 50 µM (SW480 [2]) [%] | GI50 (SW480 [3]) [µM] | further results
1 | CCc1ccccc1-n1ncc(C(=O)Nc2cccc(C)n2)c1C | 380 | – | – | –
2 | CCc1c(C(=O)Nc2ccc3ccccc3n2)cnn1-c1ccccc1 | 1.7 | – | – | –
3 | Cc1cccc(C)c1-n1ncc(C(=O)Nc2ccc3ccccc3n2)c1C | 26 | > 50 | 7.2 | –
4 | Cc1ccccc1-n1nc(C(=O)Nc2ccc3ccccc3n2)cc1C | 250 | – | – | –
5 | O=C(Nc1ccc2ccccc2n1)c1nn(-c2ccccc2)c2c1CCCC2 | 260 | – | – | –
6 | Cc1ccccc1-n1nnc(C(=O)Nc2ccc3ccccc3n2)c1C | – | – | – | inhibition (Homo sapiens [4]): Active; Activity [5]: Active
7 | Cc1c(C(=O)Nc2ccc3ccccc3n2)cnn1-c1ccccc1F | 0.92 | > 50 | 33.3 | –
8 | Cc1ccc(C)c(-n2ncc(C(=O)Nc3ccc4ccccc4n3)c2C)c1 | 14 | > 50 | 24.6 | –
9 | Cc1c(C(=O)Nc2ccc3ccccc3n2)cnn1-c1cccc(Cl)c1F | 14 | > 50 | 9 | –
10 | Cc1cccnc1-n1ncc(C(=O)Nc2ccc3ccccc3n2)c1C | 2.2 | – | – | –
11 | CCc1ccccc1-n1ncc(C(=O)Nc2ccc3ccccc3n2)c1C | 1.2 | > 50 | 9.7 | –
12 | Cc1c(C(=O)Nc2ccc3ccccc3n2)cnn1-c1ccc(F)cc1F | 16 | – | – | –
13 | CCc1ccccc1-n1ncc(C(=O)Nc2ccc3ccccc3c2)c1C | > 1000 | – | – | –
14 | O=C(Nc1ccc2ccccc2n1)c1nn(-c2ccccc2)c2c1CCC2 | 140 | – | – | –
15 | CCc1ccccc1-n1nc(C(=O)Nc2ccc3ccccc3n2)cc1C | 67 | – | – | –
16 | CC(C)c1c(C(=O)Nc2ccc3ccccc3n2)cnn1-c1ccccc1 | 15 | > 50 | 17.3 | –
17 | O=C(Nc1ccc2ccccc2n1)c1cnn(-c2ccccc2)c1Cl | 29 | – | – | –
18 | Cc1c(C(=O)Nc2ccc3ccccc3n2)cnn1-c1c(F)cccc1Br | 3.2 | > 50 | 3.9 | –
19 | Cc1cc(/C=C/c2ccc3cc(N(C)C)ccc3[n+]2C)c(C)n1-c1ccccc1 [PYRVINIUM] | 750 | – | 3.7 | inhibition (Homo sapiens [4]): Active
20 | Cc1cc(C(=O)Nc2ccc3ccccc3n2)nn1-c1ccccc1 | 637 | – | – | –
21 | O=C(Nc1ccc2ccccc2n1)c1cnn(-c2ccccc2)c1Br | 3.7 | – | – | –
22 | CCc1ccccc1-n1ncc(C(=O)Nc2cc3ccccc3cn2)c1C | > 1000 | – | – | –
23 | Cc1c(C(=O)Nc2ccc3ccccc3n2)cnn1-c1c(F)cccc1F | 1.6 | – | – | –
24 | CN(C)c1c(C(=O)Nc2ccc3ccccc3n2)cnn1-c1ccccc1 | 6 | – | – | –
25 | Oc1nc(-c2ccc(C(F)(F)F)cc2)nc2c1CSCC2 | 450 | – | > 50 | –
26 | Cc1c(C(=O)Nc2ccc3ccccc3n2)cnn1-c1ccccc1 | 2.2 | > 50 | 23.9 | Ratio IC50 (Homo sapiens [6]): > 300; Ratio IC50 (Homo sapiens [7]): > 200

Reference: ChEMBL document CHEMBL4414663, “Pyrazole-4-Carboxamide (YW2065): A Therapeutic Candidate for Colorectal Cancer via Dual Activities of Wnt/β-Catenin Signaling Inhibition and AMP-Activated Protein Kinase (AMPK) Activation” (J Med Chem, 2019)
